How the values were obtained:
Canis familiaris [1] = assay: Drug metabolism in beagle dog assessed as R-138727 formation in liver at 1 mg/kg, intraduodenal; format: ADME, organism-based, Canis lupus familiaris; design: dose 1 mg/kg, route intraduodenal; details: in vivo, other
Procedure, shortened: (§1)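 Male beagle dogs (n = 6, 9–12 kg) with portal- and hepatic-vein cannulas, fasted about 19 h, got 1 mg/kg intraduodenally in 5% N,N-dimethylacetamide–95% PEG 400. Portal, hepatic and jugular blood was drawn into heparin at 1–120 min. Plasma was precipitated with acetonitrile (phenacetin internal standard) and analysed by LC-MS/MS in MRM mode. AUC0–2h was by trapezoidal noncompartmental analysis, mean ± S.D.; availability fractions were calculated from these AUCs.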

Canis familiaris [2] = assay: Drug metabolism in beagle dog assessed as R-95913 formation in liver at 1 mg/kg, intraduodenal; format: ADME, organism-based, Canis lupus familiaris; design: dose 1 mg/kg, route intraduodenal; details: in vivo, other; procedure, shortened: as §1
Canis familiaris [3] = assay: Drug metabolism in beagle dog assessed as fraction of compound hydrolysis to R-138727 formation in intestine at 1 mg/kg, intraduodenal; format: ADME, organism-based, Canis lupus familiaris; design: dose 1 mg/kg, route intraduodenal; details: in vivo, other; procedure, shortened: as §1
Canis familiaris [4] = assay: Drug metabolism in beagle dog assessed as fraction of compound hydrolysis to R-95913 formation in intestine at 1 mg/kg, intraduodenal; format: ADME, organism-based, Canis lupus familiaris; design: dose 1 mg/kg, route intraduodenal; details: in vivo, other; procedure, shortened: as §1
Canis familiaris [5] = assay: Drug metabolism in beagle dog assessed as product of fraction of intestinal absorption and fraction of compound hydrolysis to R-138727 formation in intestine at 1 mg/kg, intraduodenal; format: ADME, organism-based, Canis lupus familiaris; design: dose 1 mg/kg, route intraduodenal; details: in vivo, other; procedure, shortened: as §1
Canis familiaris [6] = assay: Drug metabolism in beagle dog assessed as fraction of R-95913 hydrolysis to R-138727 formation at 1 mg/kg, intraduodenal; format: ADME, organism-based, Canis lupus familiaris; design: dose 1 mg/kg, route intraduodenal; details: in vivo, other; procedure, shortened: as §1
Canis familiaris [7] = assay: Drug metabolism in beagle dog assessed as product of fraction of intestinal absorption and fraction of compound hydrolysis to R-95913 formation in intestine at 1 mg/kg, intraduodenal; format: ADME, organism-based, Canis lupus familiaris; design: dose 1 mg/kg, route intraduodenal; details: in vivo, other; procedure, shortened: as §1
Liver microsome [8] = assay: Drug metabolism in human liver microsomes assessed as R-138727 formation at 1.6 to 200 uM measured per protein after 15 mins incubation; format: ADME; details: 0.25 h
[9] = Drug metabolism in human intestinal microsomes assessed as R-138727 formation at 1.6 to 200 uM after 15 mins incubation; format: ADME, Intestine, Microsome; details: 0.25 h
Procedure, shortened: (§2)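 Preincubated 5 min at 37°C, then R-95913 added (1.6–200 μM final) and incubated 15 min at 37°C, in triplicate. Stopped with methoxyphenacyl bromide and internal standard in acetonitrile, solid-phase extracted, and analysed by HPLC. Michaelis-Menten fit, CLint = Vmax/Km.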

[10] = Intrinsic clearance in human intestinal microsomes assessed as R-138727 formation measured per protein at 1.6 to 200 uM after 15 mins incubation; format: ADME, Intestine, Microsome; details: 0.25 h
Procedure, shortened: (§3)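 Microsomes (1 mg protein/ml; dog intestinal, dog liver or human intestinal) in 43 mM potassium phosphate pH 7.4 with an NADPH-generating system and 5 mM glutathione, in triplicate. After 5 min preincubation at 37°C, R-95913 (1.6–200 µM final) was added for 15 min at 37°C. Product was derivatised with methoxyphenacyl bromide, extracted by SPE and measured by HPLC. Michaelis–Menten fit; CLint = Vmax/Km.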

Liver microsome [11] = assay: Intrinsic clearance in human liver microsomes assessed as R-138727 formation at 1.6 to 200 uM measured per protein after 15 mins incubation; format: ADME; details: 0.25 h
Liver microsome [12] = assay: Intrinsic clearance in dog liver microsomes assessed as R-138727 formation measured per protein at 1.6 to 200 uM after 15 mins incubation; format: ADME, Canis lupus familiaris; details: 0.25 h; procedure, shortened: as §3
Liver microsome [13] = assay: Drug metabolism in dog liver microsomes assessed as R-138727 formation measured per protein at 1.6 to 200 uM after 15 mins incubation; format: ADME, Canis lupus familiaris; details: 0.25 h; procedure, shortened: as §2
[14] = Drug metabolism in dog intestinal microsomes assessed as R-138727 formation measured per protein at 1.6 to 200 uM after 15 mins incubation; format: ADME, Canis lupus familiaris, Intestine, Microsome; details: 0.25 h; procedure, shortened: as §2
Liver microsome [15] = assay: Drug metabolism in dog liver microsomes assessed as R-138727 formation at 1.6 to 200 uM after 15 mins incubation; format: ADME, Canis lupus familiaris; details: 0.25 h; procedure, shortened: as §2
[16] = Intrinsic clearance in dog intestinal microsomes assessed as R-138727 formation measured per protein at 1.6 to 200 uM after 15 mins incubation; format: ADME, Canis lupus familiaris, Intestine, Microsome; details: 0.25 h; procedure, shortened: as §3
[17] = Drug metabolism in dog intestinal microsomes assessed as R-138727 formation at 1.6 to 200 uM after 15 mins incubation; format: ADME, Canis lupus familiaris, Intestine, Microsome; details: 0.25 h; procedure, shortened: as §2
Liver microsome [18] = assay: Drug metabolism in human liver microsomes assessed as R-138727 formation at 1.6 to 200 uM after 15 mins incubation; format: ADME; details: 0.25 h
[19] = Drug metabolism in human intestinal microsomes assessed as R-138727 formation measured per protein at 1.6 to 200 uM after 15 mins incubation; format: ADME, Intestine, Microsome; details: 0.25 h; procedure, shortened: as §2

Compound	Fm (Canis familiaris [1])	Fm (Canis familiaris [2])	Fm (Canis familiaris [3])	Fm (Canis familiaris [4])	Fm (Canis familiaris [5])	Fm (Canis familiaris [6])	Fm (Canis familiaris [7])	Vmax (Liver microsome [8]) [pmol/min/mg]	Km [9] [µM]	CL [10] [µL/min/mg]	CLH (Liver microsome [11]) [µL/min/mg]	CLint (Liver microsome [12]) [µL/min/mg]	Vmax (Liver microsome [13]) [pmol/min/mg]	Vmax [14] [pmol/min/mg]	Km (Liver microsome [15]) [µM]	CL [16] [µL/min/mg]	Km [17] [µM]	Km (Liver microsome [18]) [µM]	Vmax [19] [pmol/min/mg]
CC(=O)Oc1cc2c(s1)CCN(C(C(=O)C1CC1)c1ccccc1F)C2 (centres undefined) [PRASUGREL]	0.75	0.08	0.13	0.83	0.13	0.23	0.8												
O=C1C=C2CN(C(C(=O)C3CC3)c3ccccc3F)CCC2S1 (centres undefined)								247	80.4	1.1	9.6	20.6	379.9	49.8	18.5	1.2	42.7	26	89.2

Reference: ChEMBL document CHEMBL3526088, “The intestine as an important contributor to prasugrel active metabolite formation in vivo” (Drug Metab Dispos, 2011)
